Results taken from paper PMC10692362 (Acta Pharmaceutica Sinica. B, 2023).
Residue numbers refer to the chain shown, from its start. Values joined by “and” are separate entries in the source; they are usually repeats but may differ in a detail not shown here. Equal values may be shown once. Read-outs that look alike come from different tables or passages of the source.

Assays:
MCF-7 tumor xenograft = MCF-7 tumor xenograft model in BALB/c nude mice; type: in vivo; details: Day 32
Procedure, shortened: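 Female BALB/c nude mice (15–18 g, 5 weeks old) received 1 × 10⁷ MCF-7 cells in 100 μL PBS into the right axillary mammary fat pad. Tumour volume (W² × L × 0.5) and body weight were measured every 2 days. Mice were sacrificed on Day 33. Tumours were assessed by IHC (Ki-67, ERα) and ERα Western blot.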

ERα [1] = biological target: T1, ERα (Homo sapiens, UniProt P03372); assay: Immunoblot analysis of ERα degradation in MCF-7 cells; type: cell-based; details: MCF-7 cells, 1 or 5 μmol/L
T1 sequence (P03372 1-595): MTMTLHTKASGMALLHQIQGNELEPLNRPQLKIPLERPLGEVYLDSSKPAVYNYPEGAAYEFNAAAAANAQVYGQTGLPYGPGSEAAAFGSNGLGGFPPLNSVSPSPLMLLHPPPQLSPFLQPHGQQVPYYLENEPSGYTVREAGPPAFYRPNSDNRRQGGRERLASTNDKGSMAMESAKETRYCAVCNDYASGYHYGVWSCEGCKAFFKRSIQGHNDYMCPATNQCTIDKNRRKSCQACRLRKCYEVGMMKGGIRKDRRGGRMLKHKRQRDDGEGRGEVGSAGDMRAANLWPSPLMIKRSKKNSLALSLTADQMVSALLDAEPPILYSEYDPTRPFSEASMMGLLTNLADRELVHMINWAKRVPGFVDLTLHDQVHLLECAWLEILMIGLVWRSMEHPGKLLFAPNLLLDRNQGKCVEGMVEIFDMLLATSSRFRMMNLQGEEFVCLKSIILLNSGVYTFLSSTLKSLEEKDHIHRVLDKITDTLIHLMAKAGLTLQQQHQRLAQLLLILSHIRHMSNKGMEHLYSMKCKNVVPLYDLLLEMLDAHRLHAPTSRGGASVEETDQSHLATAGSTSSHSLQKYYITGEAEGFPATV

human ERβ LBD = human ERβ LBD (Homo sapiens, UniProt Q92731); assay: Competitive fluorescence polarization binding assay, ERβ; details: for RBA ERβ: IC50 estradiol/IC50 compound × 100, estradiol = 100%
human ERβ LBD, sequence (Q92731 264-498 limits assumed): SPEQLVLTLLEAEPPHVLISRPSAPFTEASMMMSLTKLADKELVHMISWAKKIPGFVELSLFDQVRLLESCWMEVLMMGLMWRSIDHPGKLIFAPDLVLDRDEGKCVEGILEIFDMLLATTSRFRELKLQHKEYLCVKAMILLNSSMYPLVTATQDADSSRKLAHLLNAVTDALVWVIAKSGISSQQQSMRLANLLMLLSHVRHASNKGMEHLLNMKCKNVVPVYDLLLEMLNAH

T-47D^Y537S cells = assay: Cell viability assay; type: cell-based, human; details: read-out: T-47D^Y537S IC50, 72 h
T-47D cells = assay: Cell viability assay; type: cell-based, human; details: read-out: T-47D IC50, 72 h
human ERα LBD = biological target: T2, human ERα LBD (Homo sapiens, UniProt P03372); assay: Competitive fluorescence polarization binding assay, ERα; details: for RBA ERα: IC50 estradiol/IC50 compound × 100, estradiol = 100%; for α/β ratio: ratio of RBA ERα to RBA ERβ
T2 sequence (P03372 311-547 limits assumed): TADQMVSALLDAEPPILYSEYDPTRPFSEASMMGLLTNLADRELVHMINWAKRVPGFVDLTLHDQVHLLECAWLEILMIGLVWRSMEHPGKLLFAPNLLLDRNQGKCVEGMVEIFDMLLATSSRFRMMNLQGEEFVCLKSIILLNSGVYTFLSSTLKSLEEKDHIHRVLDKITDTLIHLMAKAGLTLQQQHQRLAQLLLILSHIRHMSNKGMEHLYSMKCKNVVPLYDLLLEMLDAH

T-47D^D538G cells = assay: Cell viability assay; type: cell-based, human; details: read-out: T-47D^D538G IC50, 72 h
MCF-7 cells = assay: Cell viability assay; type: cell-based, human; details: read-out: MCF-7 IC50
LCC-2 cells = assay: Cell viability assay on tamoxifen-resistant LCC-2 cells; type: cell-based; details: Homo sapiens, LCC2, read-out: LCC-2 IC50
ERα [2] = biological target: T1, ERα; assay: cell-based; type: cell-based; details: with 10 nmol/L 17β-estradiol
ERβ = ERβ (Homo sapiens, UniProt Q92731); assay: ER transcriptional activity; type: cell-based; details: with 10 nmol/L 17β-estradiol
ERβ, sequence (Q92731 whole entry): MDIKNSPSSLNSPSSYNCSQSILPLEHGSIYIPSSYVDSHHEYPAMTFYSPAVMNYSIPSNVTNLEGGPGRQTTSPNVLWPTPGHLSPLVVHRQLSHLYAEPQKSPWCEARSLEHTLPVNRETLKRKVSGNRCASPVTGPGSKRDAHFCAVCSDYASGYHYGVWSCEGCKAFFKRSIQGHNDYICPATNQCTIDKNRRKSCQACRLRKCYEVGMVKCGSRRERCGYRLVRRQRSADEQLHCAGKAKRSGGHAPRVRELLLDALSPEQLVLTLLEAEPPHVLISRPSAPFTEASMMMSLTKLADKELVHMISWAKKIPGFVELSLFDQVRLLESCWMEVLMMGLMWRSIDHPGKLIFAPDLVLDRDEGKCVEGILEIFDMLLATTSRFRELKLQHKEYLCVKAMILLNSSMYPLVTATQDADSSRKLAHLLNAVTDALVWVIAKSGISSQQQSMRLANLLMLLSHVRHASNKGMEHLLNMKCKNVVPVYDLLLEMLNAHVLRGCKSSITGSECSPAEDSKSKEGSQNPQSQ

ERα C530S mutant = biological target: T3, ERα C530S mutant (Homo sapiens, UniProt P03372, C530S); assay: Transcriptional activity; type: cell-based; details: HEK-293T^C530S cells, compared with wild type
T3 sequence (P03372 1-595 C530S): T1 sequence (P03372 1-595) with C530S

## CC/C(=C(\c1ccccc1)c1ccc(OCCN(C)C)cc1)c1ccccc1 [tamoxifen, reference compound]
MCF-7 tumor xenograft; 4 mg/kg ip every other day
  TGI (tumor growth inhibition): 87%

## CC(C)=CC(=O)Nc1ccc(C2=C(c3ccc(O)cc3)C3CC(S(=O)(=O)N(CC(F)(F)F)c4ccc(O)cc4)C2O3)cc1 (centres unmarked) [29c′]
ERα [1]
  ERα degradation (immunoblot): impaired degradation ability
Human ERβ LBD
  RBA ERβ: 2.05 ± 0.45%
Human ERβ LBD; read-out: Ki ERβ
  Ki: 3.25 nM
T-47D^Y537S cells; cell viability
  IC50: 4050 ± 270 nM
T-47D cells; cell viability
  IC50: 5520 ± 270 nM
Human ERα LBD
  RBA ERα: 15.12% and 15.12 ± 0.31%
  α/β ratio: 7.37
Human ERα LBD; read-out: Ki ERα
  Ki: 0.18 nM
T-47D^D538G cells; cell viability
  IC50: 5000 ± 360 nM
MCF-7 cells; cell viability, 72 h
  IC50: 950 ± 110 nM

## C[C@]12CC[C@@H]3c4ccc(O)cc4C[C@@H](CCCCCCCCC[S+]([O-])CCCC(F)(F)C(F)(F)F)[C@H]3[C@@H]1CC[C@@H]2O (some centres unmarked) [Ful, Fulvestrant, reference compound]
LCC-2 cells
  IC50: 11000 ± 450 nM
ERα [2]
  Antagonist mode ERα Eff (%E2): 80 ± 2 %E2
ERβ
  Antagonist mode ERβ Eff (%E2): 73 ± 1 %E2
ERα C530S mutant
  Effect of C530S mutation on antagonistic activity: unaffected by this mutation
T-47D^Y537S cells; Homo sapiens
  IC50: 2220 ± 170 nM
T-47D cells; Homo sapiens, T47D
  IC50: 1760 ± 60 nM
MCF-7 tumor xenograft; 2 mg/kg ip every other day
  TGI (tumor growth inhibition): 79%
T-47D^D538G cells; Homo sapiens
  IC50: 3920 ± 220 nM
MCF-7 cells; Homo sapiens, MCF7, 72 h
  IC50: 140 ± 50 nM

## CC(C)=CC(=O)Nc1ccc(C2=C(c3ccc(O)cc3)C3OC2CC3S(=O)(=O)N(CC(F)(F)F)c2cccc(O)c2)cc1 (centres unmarked) [Compound 29h, N-(4-(3-(4-Hydroxyphenyl)-5-(N-(3-hydroxyphenyl)-N-(2,2,2-trifluoroethyl)sulfamoyl)-7-oxabicyclo[2.2.1]hept-2-en-2-yl)phenyl)-3-methylbut-2-enamide]
ERα [1]
  ERα degradation (immunoblot): effective in inducing ERα degradation
Human ERβ LBD
  Ki: 15.2 nM
  RBA ERβ: 0.44 ± 0.02%
T-47D^Y537S cells; Homo sapiens
  IC50: 2990 ± 220 nM
T-47D cells; Homo sapiens, T47D
  IC50: 3920 ± 10 nM
Human ERα LBD
  Ki: 0.35 nM
  RBA ERα: 7.89 ± 0.11%
  α/β ratio: 17.93
T-47D^D538G cells; Homo sapiens
  IC50: 2840 ± 140 nM
MCF-7 cells; Homo sapiens, MCF7, 72 h
  IC50: 980 ± 350 nM

## C/C=C/C(=O)Nc1ccc(C2=C(c3ccc(O)cc3)C3OC2CC3S(=O)(=O)N(CC(F)(F)F)c2ccc(O)cc2)cc1 (centres unmarked) [Compound 29b, (E)-N-(4-(3-(4-Hydroxyphenyl)-5-(N-(4-hydroxyphenyl)-N-(2,2,2-trifluoroethyl)sulfamoyl)-7-oxabicyclo[2.2.1]hept-2-en-2-yl)phenyl)but-2-enamide]
Human ERβ LBD
  Ki: 10.6 nM
  RBA ERβ: 0.63 ± 0.14%
T-47D^Y537S cells; Homo sapiens
  IC50: > 31000 nM
T-47D cells; Homo sapiens, T47D
  IC50: 5120 ± 330 nM
Human ERα LBD
  Ki: 0.14 nM
  RBA ERα: 19.82 ± 0.19%
  α/β ratio: 31.46
T-47D^D538G cells; Homo sapiens
  IC50: > 31000 nM
MCF-7 cells; Homo sapiens, MCF7, 72 h
  IC50: 360 ± 40 nM

## CC(C)CC(=O)Nc1ccc(C2=C(c3ccc(O)cc3)[C@H]3O[C@@H]2CC3S(=O)(=O)N(CC(F)(F)F)c2ccc(O)cc2)cc1 (mixture of isomers) [Compound 29k, N-(4-((1R,4R)-3-(4-Hydroxyphenyl)-5-(N-(4-hydroxyphenyl)-N-(2,2,2-trifluoroethyl)sulfamoyl)-7-oxabicyclo[2.2.1]hept-2-en-2-yl)phenyl)-3-methylbutanamide]
ERα [1]
  ERα degradation (immunoblot): impaired degradation ability
Human ERβ LBD
  Ki: 4.6 nM
  RBA ERβ: 1.45 ± 0.12%
T-47D^Y537S cells; Homo sapiens
  IC50: > 31000 nM
T-47D cells; Homo sapiens, T47D
  IC50: > 31000 nM
Human ERα LBD
  Ki: 1.15 nM
  RBA ERα: 2.41 ± 0.21%
  α/β ratio: 1.66
T-47D^D538G cells; Homo sapiens
  IC50: > 31000 nM
MCF-7 cells; Homo sapiens, MCF7, 72 h
  IC50: 1060 ± 190 nM

## C=CC(=O)Nc1ccc(C2=C(c3ccc(O)cc3)C3OC2CC3S(=O)(=O)N(CC(F)(F)F)c2ccc(O)cc2)cc1 (centres unmarked) [Compound 29a, N-(4-(3-(4-Hydroxyphenyl)-5-(N-(4-hydroxyphenyl)-N-(2,2,2-trifluoroethyl)sulfamoyl)-7-oxabicyclo[2.2.1]hept-2-en-2-yl)phenyl)acrylamide]
Human ERβ LBD
  RBA ERβ: 6.74 ± 0.21%
Human ERβ LBD; read-out: Ki ERβ
  Ki: 0.99 nM
T-47D^Y537S cells; Homo sapiens
  IC50: > 31000 nM
T-47D cells; Homo sapiens, T47D
  IC50: 2850 ± 290 nM
Human ERα LBD
  RBA ERα: 20.03 ± 0.25%
  α/β ratio: 2.97
Human ERα LBD; read-out: Ki ERα
  Ki: 0.14 nM
T-47D^D538G cells; Homo sapiens
  IC50: 5550 ± 240 nM
MCF-7 cells; Homo sapiens, MCF7, 72 h
  IC50: 180 ± 50 nM

## CCN(c1ccc(OC)cc1)S(=O)(=O)C1CC2OC1C(c1ccc(O)cc1)=C2c1ccc(NC(=O)C=C(C)C)cc1 (centres unmarked) [Compound 29j, N-(4-(5-(N-Ethyl-N-(4-methoxyphenyl)sulfamoyl)-3-(4-hydroxyphenyl)-7-oxabicyclo[2.2.1]hept-2-en-2-yl)phenyl)-3-methylbut-2-enamide]
ERα [1]
  ERα degradation (immunoblot): effective in inducing ERα degradation
Human ERβ LBD
  Ki: 13.1 nM
  RBA ERβ: 0.51 ± 0.09%
T-47D^Y537S cells; Homo sapiens
  IC50: 12700 ± 530 nM
T-47D cells; Homo sapiens, T47D
  IC50: 7920 ± 190 nM
Human ERα LBD
  Ki: 0.63 nM
  RBA ERα: 4.36 ± 0.33%
  α/β ratio: 8.55
T-47D^D538G cells; Homo sapiens
  IC50: 8250 ± 450 nM
MCF-7 cells; Homo sapiens, MCF7, 72 h
  IC50: 290 ± 30 nM

## C/C=C/C(=O)Nc1ccc(OS(=O)(=O)C2CC3OC2C(c2ccc(O)cc2)=C3c2ccc(O)cc2)cc1 (centres unmarked) [Compound 26b, 4-((E)-But-2-enamido)phenyl-5,6-bis(4-hydroxyphenyl)-7-oxabicyclo[2.2.1]hept-5-ene-2-sulfonate]
Human ERβ LBD
  Ki: 16.7 nM
  RBA ERβ: 0.40 ± 0.05%
T-47D^Y537S cells; Homo sapiens
  IC50: > 31000 nM
T-47D cells; Homo sapiens, T47D
  IC50: 19400 ± 540 nM
Human ERα LBD
  Ki: 0.58 nM
  RBA ERα: 4.77 ± 0.16%
  α/β ratio: 11.93
T-47D^D538G cells; Homo sapiens
  IC50: > 31000 nM
MCF-7 cells; Homo sapiens, MCF7, 72 h
  IC50: 9180 ± 950 nM

## CC/C(=C(\c1ccc(O)cc1)c1ccc(OCCN(C)C)cc1)c1ccccc1 [Compound 4-OHT, 4-hydroxytamoxifen, reference compound]
LCC-2 cells
  IC50: 22200 ± 1930 nM
ERβ
  Antagonist mode ERβ Eff (%E2): 11 ± 3 %E2
T-47D^Y537S cells; Homo sapiens
  IC50: 8900 ± 280 nM
T-47D cells; Homo sapiens, T47D
  IC50: 1950 ± 200 nM
T-47D^D538G cells; Homo sapiens
  IC50: 9130 ± 600 nM
MCF-7 cells; Homo sapiens, MCF7, 72 h
  IC50: 670 ± 80 nM

## CC(C)=CC(=O)Nc1ccc(C2=C(c3ccc(O)cc3)C3OC2CC3S(=O)(=O)Oc2ccccc2)cc1 (centres unmarked) [Compound 28c, Phenyl-6-(4-hydroxyphenyl)-5-(4-(3-methylbut-2-enamido)phenyl)-7-oxabicyclo[2.2.1]hept-5-ene-2-sulfonate]
Human ERβ LBD
  Ki: 7.41 nM
  RBA ERβ: 0.90 ± 0.25%
T-47D^Y537S cells; Homo sapiens
  IC50: > 31000 nM
T-47D cells; Homo sapiens, T47D
  IC50: 24900 ± 770 nM
Human ERα LBD
  Ki: 0.12 nM
  RBA ERα: 22.13 ± 0.92%
  α/β ratio: 24.59
T-47D^D538G cells; Homo sapiens
  IC50: 17600 ± 890 nM
MCF-7 cells; Homo sapiens, MCF7, 72 h
  IC50: 350 ± 20 nM
